In one test the test system is P388. In words: Cytotoxicity against mouse P388 cells after 72 hrs by MTT method. The note with it: P388, 72 h. The format is functional, cell-based. In a few lines:
(§1)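 Cells kept in RPMI-1640 with 10% FBS at 37 °C under 5% CO2/95% air. Seeded at 5 × 10^4 cells/mL and held 24 h before compound was added in DMSO at various concentrations. Incubation then ran 72 h. MTT (5 mg/mL stock) was added for 4 h, formazan was dissolved in DMSO, and absorbance was read at 540 nm. Result reported as IC50.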

The next test deals with A549. In words: Cytotoxicity against human A549 cells after 72 hrs by MTT method. The format is functional, cell-based. To be noted: A549, 72 h. A digest of the protocol:
as §1
(In general: Formazan colour is commonly taken as a measure of viable cells.)

A word on the IC50: it is the point on the concentration scale where inhibition reaches its midpoint.

The structures appear in SMILES notation.

For `C=C1[C@@H](C)[C@H]2[C@H](Cc3ccccc3)NC(=O)[C@]23OC(=O)/C=C/[C@H](C)[C@H](O)[C@@H](C)C/C=C/[C@H]3[C@@H]1O`, the IC50 came to 75 µM in the test on P388 and 8.8 µM in the test on A549.

Consider `CC1=C(C)[C@H]2[C@H](Cc3ccccc3)NC(=O)[C@]23OC(=O)/C=C/[C@H](C)[C@H](O)[C@@H](C)C/C=C/[C@H]3[C@@H]1O`, for which the IC50 in the test with P388 is 56 µM; with A549, 21 µM.

Regarding `C[C@H]1C/C=C/[C@H]2[C@@H]3O[C@]3(C)[C@@H](C)[C@H]3[C@H](Cc4ccccc4)NC(=O)[C@]32OC(=O)O/C=C/[C@@](C)(O)C1=O` [CYTOCHALASIN E], the figures for the IC50 in the test on P388 and with A549 were 0.093 µM and 0.0062 µM, respectively.

Regarding `CC1=C(C)[C@H]2[C@H](Cc3ccccc3)NC(=O)[C@]23OC(=O)O/C=C/[C@@](C)(O)C(=O)[C@@H](C)C/C=C/[C@H]3[C@@H]1O` [CYTOCHALASIN K], the IC50 was determined as 89 µM in the test with P388 and 8.4 µM in the test on A549.

Turning to `CC1=C(C)[C@H]2[C@H](Cc3ccccc3)NC(=O)[C@]23OC(=O)/C=C/[C@@](C)(O)C[C@@H](C)C/C=C/[C@H]3[C@@H]1O` [CYTOCHALASIN Z9], the IC50 in the test on P388 was 99 µM; with A549 it was 8.7 µM.

For the origin of these results see ChEMBL document CHEMBL1157960, “10-Phenyl-[12]-cytochalasins Z7, Z8, and Z9 from the marine-derived fungus Spicaria elegans” (J Nat Prod, 2006).
